From ChEMBL document CHEMBL1828581 (J Med Chem, 2011)
Active and inactive are the calls of the source. The calls are words filed in the database; no cut-off is given here.

Columns and labels:
[1] = Dissociation constant, pKa of the compound with quinoline heteroaromatic N atom by pH titration method; assay type: physicochemical
[2] = Dissociation constant, pKa of the compound with basic tertiary amino group by pH titration method; assay type: physicochemical
[3] = Inhibition of beta-hematin formation assessed as equivalents of drug relative to hematin for 50% inhibition at pH 4.5 by BHIA assay; assay type: functional
Summary of the method: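 β-Hematin formation mediated by 4.5 M acetate, pH 4.5, in a 96-well plate format. Unconverted hematin is dissolved with 5% (v/v) aqueous pyridine at pH 7.5, which leaves β-hematin undissolved. Result expressed as equivalents of compound relative to hematin at 50% inhibition.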

Plasmodium falciparum [4] = assay: Antimalarial activity against erythrocyte stages of chloroquine-sensitive Plasmodium falciparum D10 infected in human erythrocytes by lactate dehydrogenase assay; assay type: functional, organism-based
Summary of the method: (§1)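 Asexual blood-stage P. falciparum in continuous culture (modified Trager–Jensen), read out by parasite lactate dehydrogenase. Stocks are 2 mg/mL in DMSO or methanol. […] IC50 comes from nonlinear dose–response fitting.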

Plasmodium falciparum [5] = assay: Antimalarial activity against erythrocyte stages of chloroquine-resistant Plasmodium falciparum K1 infected in human erythrocytes by lactate dehydrogenase assay; assay type: functional, organism-based; summary of the method: as §1
Plasmodium falciparum [6] = assay: Resistance index, ratio of IC50 for chloroquine-resistant Plasmodium falciparum K1 to IC50 for chloroquine-sensitive Plasmodium falciparum D10; assay type: functional
Summary of the method: (§2)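 Resistance index is the IC50 against the resistant strain divided by the IC50 against D10. Both IC50s come from the lactate dehydrogenase growth assay on asexual blood stages, run by the same serial-dilution protocol.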

Plasmodium falciparum [7] = assay: Antimalarial activity against erythrocyte stages of chloroquine-resistant Plasmodium falciparum Dd2 infected in human erythrocytes by lactate dehydrogenase assay; assay type: functional, organism-based; summary of the method: as §1
Plasmodium falciparum [8] = assay: Antimalarial activity against erythrocyte stages of chloroquine-resistant Plasmodium falciparum W2 infected in human erythrocytes by lactate dehydrogenase assay; assay type: functional, organism-based; summary of the method: as §1
Plasmodium falciparum [9] = assay: Antimalarial activity against erythrocyte stages of chloroquine-resistant Plasmodium falciparum RSA11 infected in human erythrocytes by lactate dehydrogenase assay; assay type: functional, organism-based; summary of the method: as §1
CHO = assay: Cytotoxicity against CHO cells by MTT assay; assay type: cell-based; conditions: Cricetulus griseus
Summary of the method: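 CHO cells, MTT colorimetric growth read-out. Compound from a 2 mg/mL stock, tested from 100 μg/mL in 10-fold serial dilutions in complete medium (5 concentrations, lowest 0.01 μg/mL). Emetine reference. IC50 from nonlinear dose–response fitting; mean ± SEM, n = 3.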

[10] = Selectivity index, ratio of IC50 for CHO cells to IC50 for chloroquine-sensitive Plasmodium falciparum D10; assay type: toxicity, cell-based; conditions: hamster, read-out: Ratio IC50
Summary of the method: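 The D10 value came from parasite lactate dehydrogenase read-out on erythrocytic cultures, 10 two-fold dilutions from 100 ng/mL, with nonlinear dose–response fitting.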

[11] = target: T1, Chloroquine resistance transporter (Plasmodium falciparum, UniProt Q9N623); assay: Inhibition of chloroquine-resistant Plasmodium falciparum Dd2 chloroquine resistance transporter expressed in xenopus laevis oocytes assessed as inhibition of [3H]chloroquine uptake after 1 to 2 hrs; assay type: cell-based, Oocyte
T1 sequence (Q9N623 whole entry): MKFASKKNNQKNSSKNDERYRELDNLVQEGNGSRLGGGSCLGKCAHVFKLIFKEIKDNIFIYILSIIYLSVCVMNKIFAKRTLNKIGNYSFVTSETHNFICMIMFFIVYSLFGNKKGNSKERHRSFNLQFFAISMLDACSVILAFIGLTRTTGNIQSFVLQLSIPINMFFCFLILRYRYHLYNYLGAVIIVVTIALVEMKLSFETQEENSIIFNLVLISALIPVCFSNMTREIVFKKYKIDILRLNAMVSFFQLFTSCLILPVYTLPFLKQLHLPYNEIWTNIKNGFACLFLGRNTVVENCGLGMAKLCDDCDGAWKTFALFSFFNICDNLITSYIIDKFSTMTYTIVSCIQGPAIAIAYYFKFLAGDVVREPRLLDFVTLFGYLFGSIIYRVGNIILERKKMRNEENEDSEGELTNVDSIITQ

[12] = target: T2, Chloroquine resistance transporter (Plasmodium falciparum) (UniProt Q9N623); assay: Inhibition of chloroquine-sensitive Plasmodium falciparum D10 chloroquine resistance transporter expressed in xenopus laevis oocytes assessed as inhibition of [3H]chloroquine uptake after 1 to 2 hrs; assay type: cell-based; conditions: Oocyte
T2 sequence (whole entry): T1 sequence (Q9N623 whole entry)

Plasmodium falciparum [13] = assay: Resistance index, ratio of IC50 for chloroquine-resistant Plasmodium falciparum Dd2 to IC50 for chloroquine-sensitive Plasmodium falciparum D10; assay type: functional; summary of the method: as §2
Plasmodium falciparum [14] = assay: Resistance index, ratio of IC50 for chloroquine-resistant Plasmodium falciparum W2 to IC50 for chloroquine-sensitive Plasmodium falciparum D10; assay type: functional; summary of the method: as §2
Plasmodium falciparum [15] = assay: Resistance index, ratio of IC50 for chloroquine-resistant Plasmodium falciparum RSA11 to IC50 for chloroquine-sensitive Plasmodium falciparum D10; assay type: functional; summary of the method: as §2
Plasmodium berghei [16] = assay: Antimalarial activity against Plasmodium berghei infected in NMRI mouse assessed as host survival time at 30 mg/kg, po administered as a single dose 4 hrs post infection (reference value: 4 days)
Plasmodium berghei [17] = assay: Antimalarial activity against Plasmodium berghei infected in NMRI mouse assessed as host survival time at 100 mg/kg, po administered as a single dose 4 hrs post infection (reference value: 4 days)
Plasmodium berghei [18] = assay: Antimalarial activity against Plasmodium berghei infected in NMRI mouse assessed as reduction of parasitemia level at 30 mg/kg, po administered as single dose 4 hrs post infection (reference value: 2.76%); parameters: scale not given: the % may be the effect or the level left
Plasmodium berghei [19] = assay: Antimalarial activity against Plasmodium berghei infected in NMRI mouse assessed as reduction of parasitemia level at 100 mg/kg, po administered as single dose 4 hrs post infection (reference value: 0.16%); parameters: scale not given: the % may be the effect or the level left
Plasmodium berghei [20] = assay: Antimalarial activity against Plasmodium berghei infected in NMRI mouse assessed as parasitized red blood cells level at 30 mg/kg, po administered as single dose 4 hrs post infection measured on day 4 (reference value: 78%)
Plasmodium berghei [21] = assay: Antimalarial activity against Plasmodium berghei infected in NMRI mouse assessed as parasitized red blood cells level at 100 mg/kg, po administered as single dose 4 hrs post infection measured on day 4 (reference value: 78%)
Plasmodium berghei [22] = assay: Antimalarial activity against Plasmodium berghei infected in NMRI mouse assessed as parasitized red blood cells level at 100 mg/kg, po administered on day 0, 1 and 2 after postinfection measured on day 4 (reference value: 78%); assay type: functional
Plasmodium berghei [23] = assay: Antimalarial activity against Plasmodium berghei infected in NMRI mouse assessed as parasitized red blood cells level at 30 mg/kg, po administered on day 0, 1 and 2 after postinfection measured on day 4 (reference value: 78%); assay type: functional
Plasmodium berghei [24] = assay: Antimalarial activity against Plasmodium berghei infected in NMRI mouse assessed as host survival time at 100 mg/kg, po administered on day 0, 1 and 2 after postinfection (reference value: 4 days); assay type: functional
Summary of the method: (§3)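 P. berghei in female NMRI mice (modified Peters 4-day test): 0.2 mL of donor blood diluted to 10^8 parasitized erythrocytes/mL given i.v. Oral dosing starts 4 h postinfection, with further daily doses at 24, 48 and 72 h by regimen. Groups of 3 treated and 5 untreated mice. Survival followed to day 30, and survivors are checked for parasitemia.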

Plasmodium berghei [25] = assay: Antimalarial activity against Plasmodium berghei infected in NMRI mouse assessed as host survival time at 30 mg/kg, po administered on day 0, 1 and 2 after postinfection (reference value: 4 days); assay type: functional; summary of the method: as §3
Plasmodium berghei [26] = assay: Antimalarial activity against Plasmodium berghei infected in NMRI mouse assessed as reduction of parasitemia level at 100 mg/kg, po administered on day 0, 1 and 2 after postinfection (reference value: 0.11%); assay type: functional; parameters: scale not given: the % may be the effect or the level left
Plasmodium berghei [27] = assay: Antimalarial activity against Plasmodium berghei infected in NMRI mouse assessed as reduction of parasitemia level at 30 mg/kg, po administered on day 0, 1 and 2 after postinfection (reference value: 0.13%); assay type: functional; parameters: scale not given: the % may be the effect or the level left
Plasmodium berghei [28] = assay: Antimalarial activity against Plasmodium berghei infected in NMRI mouse assessed as parasitized red blood cells level at 100 mg/kg, po administered on day 0, 1, 2 and 3 after postinfection measured on day 4 (reference value: 78%); assay type: functional
Plasmodium berghei [29] = assay: Antimalarial activity against Plasmodium berghei infected in NMRI mouse assessed as parasitized red blood cells level at 30 mg/kg, po administered on day 0, 1, 2 and 3 after postinfection measured on day 4 (reference value: 78%); assay type: functional
Plasmodium berghei [30] = assay: Antimalarial activity against Plasmodium berghei infected in NMRI mouse assessed as host survival time at 100 mg/kg, po administered on day 0, 1, 2 and 3 after postinfection (reference value: 4 days); assay type: functional; summary of the method: as §3
Plasmodium berghei [31] = assay: Antimalarial activity against Plasmodium berghei infected in NMRI mouse assessed as host survival time at 30 mg/kg, po administered on day 0, 1, 2 and 3 after postinfection (reference value: 4 days); assay type: functional; summary of the method: as §3
Plasmodium berghei [32] = assay: Antimalarial activity against Plasmodium berghei infected in NMRI mouse assessed as reduction of parasitemia level at 100 mg/kg, po administered on day 0, 1, 2 and 3 after postinfection (reference value: 0.12%); assay type: functional; parameters: scale not given: the % may be the effect or the level left
Plasmodium berghei [33] = assay: Antimalarial activity against Plasmodium berghei infected in NMRI mouse assessed as reduction of parasitemia level at 30 mg/kg, po administered on day 0, 1, 2 and 3 after postinfection (reference value: 0.38%); assay type: functional; parameters: scale not given: the % may be the effect or the level left

Row | SMILES | pKa [1] | pKa [2] | IC50 [3] [equivalents] | IC50 (Plasmodium falciparum [4]) | IC50 (Plasmodium falciparum [5]) | Ratio IC50 (Plasmodium falciparum [6]) | other results
1 | CN(Cc1ccc(N(C)C)cc1)Cc1cccc(CNc2ccnc3cc(Cl)ccc23)c1 | 7.36 | 9.67 | 0.5 | > 0.1 µg/mL | 281 nM | – | –
2 | CN(Cc1ccccc1)Cc1ccc(CNc2ccnc3cc(Cl)ccc23)cc1 | 7.56 | 9.9 | 0.32 | 22 nM | 25 nM | 0.9 | IC50 (Plasmodium falciparum [7]): 26 nM; IC50 (Plasmodium falciparum [8]): 23 nM; IC50 (Plasmodium falciparum [9]): 38 nM; IC50 (CHO): > 249000 nM; selectivity ratio [10]: > 9220; IC50 [11]: 69000 nM; inhibition [12]: Active; Ratio IC50 (Plasmodium falciparum [13]): 1.2; Ratio IC50 (Plasmodium falciparum [14]): 1; Ratio IC50 (Plasmodium falciparum [15]): 1.7; Time (Plasmodium berghei [16]): 6.7 days; Time (Plasmodium berghei [17]): 10 days; Activity (Plasmodium berghei [18]): 97%; Activity (Plasmodium berghei [19]): 99.8%; Activity (Plasmodium berghei [20]): 2.16%; Activity (Plasmodium berghei [21]): 0.12%
3 | CN(Cc1ccc(Cl)cc1)Cc1ccc(CNc2ccnc3cc(Cl)ccc23)cc1 | 7.44 | 9.74 | 0.34 | > 0.1 µg/mL | > 10 µg/mL | – | –
4 | COc1ccc(CN(C)Cc2ccccc2CNc2ccnc3cc(Cl)ccc23)cc1 | 7.47 | 9.85 | 0.46 | 175 nM | 134 nM | 0.8 | –
5 | CN(Cc1ccccc1)Cc1cccc(CNc2ccnc3cc(Cl)ccc23)c1 | 7.63 | 9.77 | 0.69 | 41 nM | 43 nM | 1 | IC50 (CHO): 70000 nM; selectivity ratio [10]: 1270; Activity (Plasmodium berghei [22]): 0.09%; Activity (Plasmodium berghei [23]): 0.1%; Time (Plasmodium berghei [24]): 30 days; Time (Plasmodium berghei [25]): 16.7 days; Activity (Plasmodium berghei [26]): 99.9%; Activity (Plasmodium berghei [27]): 99.9%; IC50 [11]: 36000 nM
6 | CCN(CC)CCCC(C)Nc1ccnc2cc(Cl)ccc12 (stereo not given) [CHLOROQUINE] | – | – | 1.9 | – | – | – | inhibition [12]: Active
7 | CN(Cc1ccc(N(C)C)cc1)Cc1ccccc1CNc1ccnc2cc(Cl)ccc12 | 7.4 | 9.71 | 0.48 | 178 nM | 149 nM | 0.8 | –
8 | CN(Cc1ccc(CNc2ccnc3cc(Cl)ccc23)cc1)Cc1ccc(N(C)C)cc1 | 7.33 | 9.66 | 0.4 | 47 nM | 36 nM | 0.8 | IC50 (CHO): > 225000 nM; selectivity ratio [10]: > 4790
9 | CN(Cc1ccc(Cl)cc1)Cc1ccccc1CNc1ccnc2cc(Cl)ccc12 | 7.44 | 9.6 | 1.4 | – | 1130 nM | – | –
10 | CC[C@H]1CN2CCc3cc(OC)c(OC)cc3[C@@H]2C[C@@H]1C[C@H]1NCCc2cc(OC)c(OC)cc21 [EMETINE] | – | – | – | – | – | – | IC50 (CHO): 80 nM
11 | COc1ccc(CN(C)Cc2cccc(CNc3ccnc4cc(Cl)ccc34)c2)cc1 | 7.38 | 9.67 | 0.52 | 91 nM | 120 nM | 1.3 | –
12 | CN(Cc1ccc(Cl)cc1)Cc1cccc(CNc2ccnc3cc(Cl)ccc23)c1 | 7.55 | 9.89 | 0.66 | 138 nM | 85 nM | 0.6 | –
13 | COc1ccc(CN(C)Cc2ccc(CNc3ccnc4cc(Cl)ccc34)cc2)cc1 | 7.44 | 9.7 | 1.44 | 130 nM | 88 nM | 0.7 | –
14 | CN(Cc1ccccc1)Cc1ccccc1CNc1ccnc2cc(Cl)ccc12 | 7.57 | 9.85 | 1.1 | 140 nM | 122 nM | 0.9 | Activity (Plasmodium berghei [28]): 0.09%; Activity (Plasmodium berghei [29]): 0.3%; Time (Plasmodium berghei [30]): 30 days; Time (Plasmodium berghei [31]): 20.7 days; Activity (Plasmodium berghei [32]): 99.9%; Activity (Plasmodium berghei [33]): 99.6%; IC50 [11]: 58000 nM
